Results taken from ChEMBL document CHEMBL3124917, “Design, synthesis, and biological evaluation of deuterated C-aryl glycoside as a potent and long-acting renal sodium-dependent glucose cotransporter 2 inhibitor for the treatment of type 2 diabetes” (J Med Chem, 2014).

Assays:
Canis familiaris [1] = assay: Antidiabetic activity in Beagle dog assessed as urinary glucose excretion at 0.03 mg/kg, po administered 1 hr prior to glucose challenge measured after 1 to 24 hrs relative to dapagliflozin; assay type: functional, Canis lupus familiaris, Urine
Summary of the method: (§1)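 Overnight-fasted beagle dogs, n = 3 per group, given 0.03 mg/kg orally by gavage in 10% PEG400; vehicle controls received 10% PEG400. Oral glucose (2 g/kg, 5 mL/kg) given 1 h post-dose. Urine collected in metabolic cages at 0–8 and 8–24 h, glucose read on a biochemistry analyzer. Expressed as % of reference positive control; mean ± SD.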

Canis familiaris [2] = assay: Antidiabetic activity in Beagle dog assessed as urinary glucose excretion at 0.03 mg/kg, po administered 1 hr prior to glucose challenge measured after 8 to 24 hrs relative to dapagliflozin; assay type: functional, Canis lupus familiaris, Urine
Summary of the method: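 Overnight-fasted beagle dogs, n = 3 per group, given 0.03 mg/kg orally by gavage in 10% PEG400; vehicle controls received 10% PEG400. Oral glucose (2 g/kg, 5 mL/kg) given 1 h post-dose. Expressed as % of reference positive control; mean ± SD.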

Canis familiaris [3] = assay: Antidiabetic activity in Beagle dog assessed as urinary glucose excretion at 0.03 mg/kg, po administered 1 hr prior to glucose challenge measured after 1 to 8 hrs relative to dapagliflozin; assay type: functional, Canis lupus familiaris, Urine; summary of the method: as §1
Rattus norvegicus [4] = assay: Antidiabetic activity in Sprague-Dawley rat assessed as urinary glucose excretion at 1 mg/kg, po administered 1 hr prior to glucose challenge measured after 1 to 24 hrs relative to dapagliflozin; assay type: functional, Urine
Summary of the method: (§2)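 Overnight-fasted Sprague-Dawley rats, n = 3 per group, dosed 1 mg/kg by oral gavage in 30% PEG400; controls received vehicle. Oral glucose (2 g/kg, 10 mL/kg) given 1 h post-dose. Urine collected in metabolic cages at 0–4 and 4–24 h, glucose measured on a biochemistry analyzer. Expressed as % of reference positive control; mean ± SD.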

Rattus norvegicus [5] = assay: Antidiabetic activity in Sprague-Dawley rat assessed as urinary glucose excretion at 1 mg/kg, po administered 1 hr prior to glucose challenge measured after 4 to 24 hrs relative to dapagliflozin; assay type: functional, Urine; summary of the method: as §2
Rattus norvegicus [6] = assay: Antidiabetic activity in Sprague-Dawley rat assessed as urinary glucose excretion at 1 mg/kg, po administered 1 hr prior to glucose challenge measured after 1 to 4 hrs relative to dapagliflozin; assay type: functional, Urine; summary of the method: as §2
[7] = AUC (0 to infinity) in Sprague-Dawley rat at 3 mg/kg, po by LC-MS/MS analysis; assay type: ADME, organism-based; design: time infinity, dose 3 mg/kg, route oral; settings: plasma
Summary of the method: (§3)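 Male Sprague-Dawley rats, n = 4 per group, overnight-fasted. Oral gavage of 3 or 1 mg/kg in 30% PEG400; i.v. arm at 1 mg/kg. Orbital plexus blood taken under ether at 0.083–24 h; plasma deproteinized and assayed by LC-MS/MS. Noncompartmental parameters derived; mean ± SD reported.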

[8] = Half life in Sprague-Dawley rat at 3 mg/kg, po by LC-MS/MS analysis; assay type: ADME, organism-based; design: dose 3 mg/kg, route oral; settings: in vivo; summary of the method: as §3
[9] = Cmax in Sprague-Dawley rat at 3 mg/kg, po by LC-MS/MS analysis; assay type: ADME, organism-based; design: dose 3 mg/kg, route oral; settings: in vivo; summary of the method: as §3
[10] = Tmax in Sprague-Dawley rat at 3 mg/kg, po by LC-MS/MS analysis; assay type: ADME, organism-based; design: dose 3 mg/kg, route oral; settings: in vivo; summary of the method: as §3

| AUC(0-inf) [7] [ng·h/mL] | half-life [8] [h] | Cmax [9] [ng/mL] | Tmax [10] [h] | SMILES | Activity (Canis familiaris [1]) [mg] | Activity (Canis familiaris [2]) [mg] | Activity (Canis familiaris [3]) [mg] | Activity (Rattus norvegicus [4]) [mg] | Activity (Rattus norvegicus [5]) [mg] | Activity (Rattus norvegicus [6]) [mg] |
| --- | --- | --- | --- | --- | --- | --- | --- | --- | --- | --- |
|  |  |  |  | [2H][C@@]1(c2ccc(Cl)c(Cc3ccc(OCC)cc3)c2)O[C@H](CO)[C@@H](O)[C@H](O)[C@H]1O | 12700 | 8910 | 3760 | 2650 | 2460 | 193 |
| 16100 |  |  |  | [2H]C([2H])(c1ccc(OCC)cc1)c1cc([C@@H]2O[C@H](CO)[C@@H](O)[C@H](O)[C@H]2O)ccc1Cl | 10200 | 6830 | 3400 | 2220 | 2060 | 168 |
| 5350 | 5.66 | 1400 | 0.75 | [2H]C([2H])([2H])Oc1ccc(C([2H])([2H])c2cc([C@@H]3O[C@H](CO)[C@@H](O)[C@H](O)[C@H]3O)ccc2Cl)cc1 |  |  |  | 2100 | 1990 | 101 |
| 20900 |  |  |  | [2H]C([2H])(C)Oc1ccc(Cc2cc([C@@H]3O[C@H](CO)[C@@H](O)[C@H](O)[C@H]3O)ccc2Cl)cc1 |  |  |  | 2430 | 2310 | 119 |
| 22600 |  |  |  | [2H]C([2H])([2H])C([2H])([2H])Oc1ccc(Cc2cc([C@@H]3O[C@H](CO)[C@@H](O)[C@H](O)[C@H]3O)ccc2Cl)cc1 | 12000 |  | 3470 | 2300 | 2150 | 145 |
